Blank lines part the entries; values can stand above or below the compound they belong to. Calls of active or inactive are those of the source. The rule behind the calls is not given here.
Experiments:
[1] = Inhibition of jack bean alpha-mannosidase; design: species or system Canavalia ensiformis
In short: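 Jack bean enzyme (0.01–0.5 U/mL) preincubated 5 min at 20 °C with inhibitor, then reacted 20 min at 37 °C with increasing 4-nitrophenyl-α-D-mannopyranoside at pH 5.5. Stopped with 0.2 M borate pH 9.8; 4-nitrophenolate read at 410 nm. IC50 found graphically, or Ki and inhibition type from Lineweaver–Burk plots.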

[2] = biological target: T1, Lysosomal alpha-mannosidase (Homo sapiens, UniProt O00754); assay: Inhibition of alpha-mannosidase in human LN18 cells; format: cell-based
T1 sequence (O00754 whole entry): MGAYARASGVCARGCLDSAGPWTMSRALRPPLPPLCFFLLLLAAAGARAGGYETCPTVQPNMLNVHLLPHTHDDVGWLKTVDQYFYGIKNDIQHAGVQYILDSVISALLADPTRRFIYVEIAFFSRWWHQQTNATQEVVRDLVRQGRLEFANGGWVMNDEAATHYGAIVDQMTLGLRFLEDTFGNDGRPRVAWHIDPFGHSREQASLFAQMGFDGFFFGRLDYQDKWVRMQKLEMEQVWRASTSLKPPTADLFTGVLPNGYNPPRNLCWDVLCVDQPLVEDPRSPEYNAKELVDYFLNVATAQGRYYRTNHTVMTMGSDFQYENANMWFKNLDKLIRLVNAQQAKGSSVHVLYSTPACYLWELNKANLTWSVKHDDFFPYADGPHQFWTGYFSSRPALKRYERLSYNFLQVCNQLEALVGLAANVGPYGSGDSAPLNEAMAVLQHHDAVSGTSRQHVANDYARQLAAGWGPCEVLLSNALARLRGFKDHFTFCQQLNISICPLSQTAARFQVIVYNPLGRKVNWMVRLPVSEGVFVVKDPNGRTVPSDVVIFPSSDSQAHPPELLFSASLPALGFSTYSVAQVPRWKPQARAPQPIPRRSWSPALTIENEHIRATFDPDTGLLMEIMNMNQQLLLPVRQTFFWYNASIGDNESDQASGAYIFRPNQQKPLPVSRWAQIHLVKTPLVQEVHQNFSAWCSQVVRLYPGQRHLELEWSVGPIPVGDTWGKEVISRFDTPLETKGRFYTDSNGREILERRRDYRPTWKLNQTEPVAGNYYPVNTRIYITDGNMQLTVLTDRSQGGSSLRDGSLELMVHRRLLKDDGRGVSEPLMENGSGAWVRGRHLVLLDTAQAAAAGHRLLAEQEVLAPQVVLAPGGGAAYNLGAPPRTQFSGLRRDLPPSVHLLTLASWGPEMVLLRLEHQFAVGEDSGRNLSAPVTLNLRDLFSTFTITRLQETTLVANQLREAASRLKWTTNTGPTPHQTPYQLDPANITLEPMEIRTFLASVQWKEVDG
In short: (§1)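 Cell layers extracted in pH 5.0 phosphate buffer with 0.1% Triton X-100. Extracts were preincubated with increasing inhibitor concentrations (30 min, 37 °C), then given 4-methylumbelliferyl-α-D-mannopyranoside (150 µM final). Fluorescence increase (ex 360/em 460 nm) followed for 30 min at 37 °C. KM was determined first; IC50 and Ki were derived graphically. Swainsonine served as reference.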

[3] = biological target: T1, Lysosomal alpha-mannosidase; assay: Inhibition of alpha-mannosidase in human LNZ308 cells; format: cell-based; in short: as §1
[4] = Inhibition of drosophila golgi alpha-mannosidase 2
In short: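 It was preincubated 30 min at 20 °C with inhibitor added in DMSO, then given p-nitrophenyl α-mannopyranoside, all at 10% final DMSO and 20 °C. Timed aliquots were stopped with equal-volume 0.5 M sodium carbonate and read at A405. Ki was fitted by nonlinear regression on the linear portion of the time course.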

[5] = biological target: T1, Lysosomal alpha-mannosidase; assay: Inhibition of alpha-mannosidase in human HCEC; format: cell-based; in short: as §1
[6] = Growth inhibition of melanoma cells; format: functional, cell-based; conditions: Melanoma tumor cell line
[7] = Growth inhibition of human HCEC after 24 hrs by MTT assay; format: cell-based; conditions: for Activity: human, hcec
In short: (§2)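 Cells seeded 2 days before in the same medium (glioblastoma lines in DMEM 4.5 g/l glucose, 5% FCS; HCEC with 10% FCS), then exposed to increasing concentrations for 24 h. MTT (5 mg/ml in PBS) was added without medium change for 2 h at 37 °C. Formazan was dissolved in isopropanol-HCl and read at 540 nm. Growth inhibition is the ratio of MTT reduction, treated to untreated. Triplicate wells.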

HCEC = assay: Decrease in incorporation of [3H]Mann into TCA-precipitable high molecular weight cellular molecule in human HCEC at 200 uM after 6 hrs; format: functional, cell-based
In short: (§3)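 Cells given 200 µM inhibitor together with [2,3,4,5-3H]-L-Leu or [2,6-3H]-D-Mann (0.4 µCi/ml final). LNZ308 were seeded 10 h before a 14 h exposure; HCEC were exposed for 6 h. Incorporation measured by 10% TCA precipitation, solubilization in 0.1 N NaOH and beta counting. The Mann/Leu ratio of decrease, treated vs. control, was calculated. Triplicate wells, means ± SD.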

[8] = (§4) Growth inhibition of human LN18 cells after 24 hrs by MTT assay; format: functional, cell-based; conditions: LN-18, 24 h; in short: as §2
[9] = (§5) Growth inhibition of human LNZ308 cells after 24 hrs by MTT assay; format: functional, cell-based; conditions: LNZ308, 24 h; in short: as §2
LNZ308 [10] = assay: Decrease in incorporation of [3H]Mann into TCA-precipitable high molecular weight cellular molecule in human LNZ308 cells at 200 uM after 14 hrs; format: functional, cell-based; in short: as §3
[11] = Growth inhibition of human LNZ308 cells at 300 uM after 24 hrs by MTT assay; format: functional; conditions: LNZ308, 24 h, read-out: GI; in short: as §2
[12] = Growth inhibition of human HCEC at 300 uM after 24 hrs by MTT assay; format: cell-based; conditions: HCEC cells, read-out: GI; in short: as §2
[13] = Growth inhibition of human LN18 cells at 300 uM after 24 hrs by MTT assay; format: functional; conditions: LN-18, 24 h, read-out: GI; in short: as §2
LN-18 = assay: as §4; format: functional, cell-based; in short: as §2
LNZ308 [14] = assay: as §5; format: functional, cell-based; in short: as §2

SMILES: O[C@H]1[C@H]2[C@H](O)CCCN2C[C@H]1O [TRIDOLGOSIR]
IC50 [1]: 0.04 µM
Ki [1]: 0.155 µM
IC50 [2]: 0.05 µM
IC50 [3]: 0.02 µM
IC50 [4]: 0.04 µM
Ki [4]: 0.02 µM
IC50 [5]: 0.01 µM

SMILES: O=C(OC[C@H](NC[C@H]1NC[C@H](O)[C@@H]1O)c1ccccc1)c1ccc(Br)cc1
IC50 [2]: 200 µM
IC50 [3]: 75 µM
IC50 [6]: 125 µM
IC50 [5]: 75 µM

SMILES: O=C(OC[C@H](NC[C@H]1NC(=O)[C@H](O)[C@@H]1O)c1ccccc1)c1ccc(Br)cc1
IC50 [2]: 750 µM
IC50 [3]: 150 µM
inhibition of growth at 300 µM [11]: 51%
IC50 [5]: 75 µM
inhibition at 24 h, 300 µM [12]: 85%
inhibition of growth at 300 µM [13]: 59%

SMILES: O=C1N[C@H](CN[C@@H](CO)c2ccccc2)[C@@H](O)[C@H]1O
Ki [1]: 4 µM
Activity [7]: Not Active
IC50 [2]: 350 µM
IC50 [3]: 50 µM
Activity (LN-18): inactive
IC50 [5]: 75 µM
Activity (LNZ308 [14]): inactive

More lines, main results first:

IC50 [2]: 75 µM
IC50 [3]: 7.5 µM
IC50 [5]: 0.75 µM
SMILES: CN1C(=O)[C@H](O)[C@H](O)[C@H]1CN[C@@H](COC(=O)c1ccc(Br)cc1)c1ccccc1
IC50 ([7]; Homo sapiens, HCEC): 100 µM
Activity (HCEC): Active
IC50 [8]: 145 µM
IC50 [9]: 175 µM
Activity (LNZ308 [10]): Active

Ki [1]: 0.206 µM
IC50 [2]: 2 µM
Ki [2]: 3.2 µM
IC50 [3]: 0.5 µM
Ki [3]: 0.55 µM
IC50 [5]: 0.5 µM
Ki [5]: 0.67 µM
SMILES: CN1C(=O)[C@H](O)[C@H](O)[C@H]1CN[C@@H](CO)c1ccccc1
Activity [7]: Not Active
Activity (LN-18): inactive
Activity (LNZ308 [14]): inactive

IC50 [2]: 50 µM
Ki [2]: 32.5 µM
IC50 [3]: 50 µM
Ki [3]: 41.5 µM
IC50 [4]: 80 µM
Ki [4]: 67 µM
IC50 [5]: 25 µM
Ki [5]: 23.3 µM
SMILES: OC[C@H](NC[C@H]1NC[C@H](O)[C@@H]1O)c1ccccc1
